The record followed here is ChEMBL document CHEMBL1128590, “erbB-2 oncogene inhibition by geldanamycin derivatives: synthesis, mechanism of action, and structure-activity relationships” (J Med Chem, 1995).

For the experiment, the system named is SK-BR-3. Description: In vitro inhibition of p185 erbB-2 oncoprotein in human breast cancer SK-BR-3 cells. The class given is functional, cell-based. In short, it runs like this: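 Cellular assay with read-out as depletion of p185 erbB-2 protein after drug treatment of the cells. This depletion tracks inhibition of p185 autophosphorylation.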

For `C=CCNC1=C2C[C@@H](C)C[C@H](OC)[C@H](O)[C@@H](C)/C=C(\C)[C@H](OC(=O)NCC)[C@@H](OC)/C=C\C=C(/C)C(=O)NC(=CC1=O)C2=O`, the IC50 (as a rule, the midpoint of a concentration-inhibition curve) was over 3.3 µM.

The compound `CO[C@H]1/C=C\C=C(/C)C(=O)N(CC(C)=O)C2=CC(=O)C(N)=C(C[C@@H](C)C[C@H](OC)[C@H](O)[C@@H](C)/C=C(\C)[C@@H]1OC(N)=O)C2=O` yielded an IC50 of 0.83 µM.

Compound `CO[C@H]1/C=C\C=C(/C)C(=O)NC2=CC(=O)C(N3CCC3)=C(C[C@@H](C)C[C@H](OC)[C@H](O)[C@@H](C)/C=C(\C)[C@@H]1/N=C(/N)S)C2=O` registered an IC50 of 1.7 µM.

In the case of `CNC1=C2C[C@@H](C)C[C@H](OC)[C@H](NCc3ccccc3)[C@@H](C)/C=C(\C)[C@H](OC(N)=O)[C@@H](OC)/C=C\C=C(/C)C(=O)NC(=CC1=O)C2=O`, it took 0.85 µM to reach half-maximal inhibition (IC50).

Take `CO[C@H]1/C=C\C=C(/C)C(=O)NC2=CC(=O)C(N3CCC3)=C(C[C@@H](C)C[C@H](OC)[C@H](O)[C@@H](C)/C=C(\C)[C@@H]1O)C2=O`: the IC50 stood at 1.29 µM.

For `C=CCNC1=C2C[C@@H](C)C[C@H](OC)C(=O)[C@@H](C)/C=C(\C)[C@H](OC(N)=O)[C@@H](OC)/C=C\C=C(/C)C(=O)NC(=CC1=O)C2=O`, 0.22 µM corresponded to half-maximal inhibition (IC50).

`CO[C@H]1/C=C\C=C(/C)C(=O)N(CC(=O)c2ccc(N=[N+]=[N-])c(I)c2)C2=CC(=O)C(N)=C(C[C@@H](C)C[C@H](OC)[C@H](O)[C@@H](C)/C=C(\C)[C@@H]1OC(N)=O)C2=O` returned an IC50 of 0.14 µM.

As for `C=CCNC1=C2C[C@@H](C)C[C@H](OC)[C@H](OC(=O)NS(=O)(=O)N3CN(C)C3)[C@@H](C)/C=C(\C)[C@H](OC(N)=O)[C@@H](OC)/C=C\C=C(/C)C(=O)NC(=CC1=O)C2=O`, the IC50 was over 2.5 µM.

For the compound `CO[C@H]1/C=C\C=C(/C)C(=O)N(CC(=O)c2ccccc2)C2=CC(=O)C(N)=C(C[C@@H](C)C[C@H](OC)[C@H](O)[C@@H](C)/C=C(\C)[C@@H]1OC(N)=O)C2=O`, the IC50 was found to be 0.3 µM.

Consider `CO[C@H]1/C=C\C=C(/C)C(=O)N(CC(=O)c2ccc(N=[N+]=[N-])cc2)C2=CC(=O)C(N3CCC3)=C(C[C@@H](C)C[C@H](OC)[C@H](O)[C@@H](C)/C=C(\C)[C@@H]1OC(N)=O)C2=O`, for which the IC50 is 1.9 µM.

In turn, `CO[C@H]1/C=C\C=C(/C)C(=O)N(CC(=O)c2ccc(N=[N+]=[N-])cc2)C2=CC(=O)C(N)=C(C[C@@H](C)C[C@H](OC)[C@H](O)[C@@H](C)/C=C(\C)[C@@H]1OC(N)=O)C2=O` showed an IC50 of 0.23 µM.

The compound `C=CCNC1=C2C[C@@H](C)C[C@H](OC)[C@H](O)[C@@H](C)/C=C(\C)[C@H](OC(=O)CN)[C@@H](OC)/C=C\C=C(/C)C(=O)NC(=CC1=O)C2=O` came in with an IC50 of over 3.3 µM.

In the case of `CO[C@H]1/C=C\C=C(/C)C(=O)NC2=CC(=O)C(N3CCC3)=C(C[C@@H](C)C[C@H](OC)[C@H](O)[C@@H](C)/C=C(\C)[C@@H]1OC(=O)C(=O)O)C2=O`, the IC50 was 1 µM.

`COC(=O)/C(C)=C\C=C\[C@H](OC)[C@@H](OC(N)=O)/C(C)=C/[C@H](C)[C@@H](O)[C@H](C[C@H](C)CC1=C(N2CCC2)C(O)=CC(=N)C1=O)OC` had an IC50 of over 3.2 µM.

In turn, `CO[C@H]1/C=C\C=C(/C)C(=O)NC2=CC(=O)C(NC3CC3)=C(C[C@@H](C)C[C@H](OC)[C@@H](F)[C@@H](C)/C=C(\C)[C@@H]1OC(N)=O)C2=O` came in with an IC50 of 0.5 µM.

On to `C=CCNC1=C2C[C@@H](C)C[C@H](OC)[C@H](OC(=O)NS(=O)(=O)NC(C)C)[C@@H](C)/C=C(\C)[C@H](OC(N)=O)[C@@H](OC)/C=C\C=C(/C)C(=O)NC(=CC1=O)C2=O`, for which the midpoint of inhibition, the IC50, lay at 1.07 µM.

In the case of `C=CCN[C@H]1[C@@H](OC)C[C@H](C)CC2=C(NC)C(=O)C=C(NC(=O)/C(C)=C/C=C\[C@H](OC)[C@@H](OC(N)=O)/C(C)=C/[C@@H]1C)C2=O`, 1 µM corresponded to half-maximal inhibition (IC50).

As for `CO[C@H]1/C=C\C=C(/C)C(=O)N(Cc2ccccn2)C2=CC(=O)C(N)=C(C[C@@H](C)C[C@H](OC)[C@H](O)[C@@H](C)/C=C(\C)[C@@H]1OC(N)=O)C2=O`, the IC50 was over 3.1 µM.
